Measured values collected from several papers.
Each line is one published result; the experiments were not run side by side.
Target: Serine/threonine-protein kinase Sgk3 (SGK3, Homo sapiens, UniProt Q96BR1)
Sequence (Q96BR1 1-496, as in one of the studies): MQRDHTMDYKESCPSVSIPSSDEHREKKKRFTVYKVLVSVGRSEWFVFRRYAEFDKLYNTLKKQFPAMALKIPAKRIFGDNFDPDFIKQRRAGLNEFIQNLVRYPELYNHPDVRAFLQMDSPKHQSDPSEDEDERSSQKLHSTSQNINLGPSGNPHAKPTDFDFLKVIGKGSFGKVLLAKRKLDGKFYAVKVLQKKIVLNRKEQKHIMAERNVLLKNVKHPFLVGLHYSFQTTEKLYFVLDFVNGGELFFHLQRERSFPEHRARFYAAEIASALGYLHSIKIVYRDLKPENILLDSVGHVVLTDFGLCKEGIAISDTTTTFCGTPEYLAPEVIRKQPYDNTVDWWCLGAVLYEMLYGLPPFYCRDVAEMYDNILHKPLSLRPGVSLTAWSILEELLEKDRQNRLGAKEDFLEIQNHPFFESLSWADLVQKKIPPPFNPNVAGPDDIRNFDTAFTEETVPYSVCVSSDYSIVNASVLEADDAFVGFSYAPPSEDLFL

Cn1nc(C(F)(F)F)cc1-c1cnc(N2CCc3cc(S(=O)(=O)Nc4c(F)cc(Cl)cc4F)cc(N4CCCC4=O)c32)nc1 gave a remaining binding of 78% (cell-free assay; competition with immobilised ligand; 1 µM).
CNc1cccc2cc(C(=O)Nc3ccc(C(=O)O)cc3)c(=O)[nH]c12 has an inhibition of -2.1% (enzyme activity; inhibitor; 10 µM).
For Cc1ccc(NC(=O)c2ccc(C)c(C(F)(F)F)c2)cc1C#Cc1nn(C2CCC(O)CC2)c2ncnc(N)c12 (stereo not drawn), the remaining signal was 98% (cell-free assay; 10 µM).
For CNC(=O)c1ccc(Nc2ncc(C(F)(F)F)c(NCc3nccnc3N(C)S(C)(=O)=O)n2)cc1, the remaining binding was 85% (cell-free assay; competition with immobilised ligand; 0.1 µM).
With CNC(=O)c1cc(Oc2ccc(NC(=O)Nc3ccc(Cl)c(C(F)(F)F)c3)cc2)ccn1 the inhibition was 11% (enzyme activity; inhibitor; 10 µM).
With CS(=O)(=O)N1CCCC(NC(=O)[C@H](CCC2CCCCC2)NC(=O)c2ccc(CNC(=O)c3cnc4ccccn34)cc2)C1 (stereo partly drawn) the remaining binding was 74% (cell-free assay; competition with immobilised ligand; 0.1 µM).
CCN(CC)CCNC(=O)c1c(C)[nH]c(/C=C2\C(=O)Nc3ccc(F)cc32)c1C has a remaining signal of 101% (cell-free assay; 0.5 µM).
O=C(Nc1cnn(-c2csc(C(=O)NC3COC3)c2)c1)Nc1c(F)cccc1Cl has a remaining activity of 95.3% (enzyme activity; inhibitor; 5 µM).
The remaining binding of O=C(Nc1cccnn1)N1CC(C/C=C/c2cncc(Oc3ccc(C(F)(F)F)cn3)n2)C1 is reported as 87% (cell-free assay; competition with immobilised ligand; 1 µM).
The remaining signal of Nc1ncnc2occ(-c3ccc(NC(=O)Nc4cc(C(F)(F)F)ccc4F)cc3)c12 is reported as 6.6% (cell-free assay; inhibitor; 20 µM).
The inhibition of CCCS(=O)(=O)Nc1ccc(F)c(C(=O)c2c[nH]c3ncc(-c4ccc(Cl)cc4)cc23)c1F is reported as under 10% (enzyme activity; inhibitor; 1 µM).
For CN1CC(Oc2cnc(C#N)cc2-c2ccn3nc(NC(=O)C4CC4)cc3c2)C1, the inhibition was -3% (enzyme activity; inhibitor; 1 µM).
Cc1ccc(Nc2nccc(N(C)c3ccc4c(C)n(C)nc4c3)n2)cc1S(N)(=O)=O has an inhibition of 10% (enzyme activity; inhibitor; 0.3 µM).
COc1cc2ncnc(Nc3ccc(Oc4ccccc4)cc3C)c2cc1OC gave an inhibition of 0% (enzyme activity; inhibitor; 1 µM).
The remaining binding of Cc1c(NC(=O)c2cc(C(N)=O)nc3cc(F)ccc23)c(C(F)(F)F)nn1Cc1ccc(C#N)cc1 is reported as 83% (cell-free assay; competition with immobilised ligand; 1 µM).
CC(C)(C)c1nc2c(s1)c1nc(N)ncc1c1ccc(NS(=O)(=O)c3c(F)cccc3F)c(F)c12 gave a remaining activity of 89% (enzyme activity; inhibitor; radiometric; 1 µM).
C[C@@H]1CCN(C(=O)CC#N)C[C@@H]1N(C)c1ncnc2[nH]ccc12 gave a remaining signal of 98.1% (cell-free assay; inhibitor; 0.5 µM).
Cc1cc(NC(=O)c2cccc(S(F)(F)(F)(F)F)c2)cc(-n2ccn3nc(-c4cccnc4)cc23)c1 gave a remaining binding of 72.1% (cell-free assay; competition with immobilised ligand; 1 µM).
For CCOc1cc(-c2nncn2C)ccc1Nc1ncc2cc(C)nc(NCC(C)(C)C)c2n1, the inhibition was under 15% (enzyme activity; inhibitor; FRET; 1 µM).
With Cc1cc(NC(=O)c2cccc3cc(-c4cccc5[nH]nc(N)c45)ccc23)ccc1F the activity vs control was 106% (enzyme activity; inhibitor; 0.1 µM).
With c1ccc(CNc2nc(N3CCOc4ccccc43)nc3c2CCCC3)cc1 the inhibition was -9% (target engagement in cells; inhibitor; chemoproteomics; 20 mM).
The remaining binding of CO[C@@H](C)c1c(Nc2ccc([C@H](N(C)C(=O)C3CCS(=O)(=O)CC3)C(F)(F)F)cc2)cnc2cc(Cl)nn12 is reported as 100% (cell-free assay; competition with immobilised ligand; 1 µM).
O=C1Nc2ccc(Cl)cc2C1=Cc1cc(Cl)c(O)c(Cl)c1 has a remaining signal of 98.6% (cell-free assay; 0.5 µM).
For CC/C(=N\NC(=O)NCc1cccc(O)c1)c1ccc(O)c(C)c1O, the inhibition was 83.9% (enzyme activity; inhibitor; 0.1 µM).
